Assay results as given in the M2OR odorant receptor database.

How the values were obtained:
Conditions in all cases: stereoisomer not certain
[1] = target: T1, UniProt Q8VGL0
T1 sequence (whole entry): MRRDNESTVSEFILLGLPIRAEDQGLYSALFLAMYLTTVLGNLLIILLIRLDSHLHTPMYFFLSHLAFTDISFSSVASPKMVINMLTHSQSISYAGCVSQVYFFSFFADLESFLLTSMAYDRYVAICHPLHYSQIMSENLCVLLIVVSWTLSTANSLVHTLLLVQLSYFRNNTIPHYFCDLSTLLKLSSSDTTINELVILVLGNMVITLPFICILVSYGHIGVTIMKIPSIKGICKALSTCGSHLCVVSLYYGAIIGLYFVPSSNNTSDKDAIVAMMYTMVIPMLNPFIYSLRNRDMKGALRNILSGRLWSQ
In short: (§1)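 Transient luciferase assays in mammalian cell lines were common, though methods varied by source. The values come from published papers and their supplementary material, with extra details from the original authors when needed. Responsive refers to a measured signal the original authors judged statistically different from baseline, and non-responsive (inactive) to the remainder.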

[2] = target: T2, UniProt Q8VGU3
T2 sequence (whole entry): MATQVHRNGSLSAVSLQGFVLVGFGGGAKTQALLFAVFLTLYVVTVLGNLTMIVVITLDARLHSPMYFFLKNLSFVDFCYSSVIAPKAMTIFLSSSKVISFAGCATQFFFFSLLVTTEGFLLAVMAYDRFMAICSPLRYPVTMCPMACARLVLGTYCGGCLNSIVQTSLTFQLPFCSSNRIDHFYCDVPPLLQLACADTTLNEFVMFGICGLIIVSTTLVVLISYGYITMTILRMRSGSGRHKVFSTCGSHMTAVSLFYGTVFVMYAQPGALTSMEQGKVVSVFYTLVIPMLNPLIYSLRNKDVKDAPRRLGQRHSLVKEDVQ
In short: as §1

[3] = target: T3, UniProt Q8VGV7
T3 sequence (whole entry): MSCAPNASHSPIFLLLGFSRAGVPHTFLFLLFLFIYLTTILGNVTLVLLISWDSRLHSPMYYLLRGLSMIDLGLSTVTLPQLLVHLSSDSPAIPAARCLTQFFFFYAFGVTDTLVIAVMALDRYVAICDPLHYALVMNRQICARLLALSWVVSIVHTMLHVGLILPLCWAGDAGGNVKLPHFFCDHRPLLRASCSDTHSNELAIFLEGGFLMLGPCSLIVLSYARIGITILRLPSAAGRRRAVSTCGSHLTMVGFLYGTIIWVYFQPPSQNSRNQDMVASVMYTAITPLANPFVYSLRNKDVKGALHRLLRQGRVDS
In short: as §1

[4] = target: T4, UniProt Q8VGX3
T4 sequence (whole entry): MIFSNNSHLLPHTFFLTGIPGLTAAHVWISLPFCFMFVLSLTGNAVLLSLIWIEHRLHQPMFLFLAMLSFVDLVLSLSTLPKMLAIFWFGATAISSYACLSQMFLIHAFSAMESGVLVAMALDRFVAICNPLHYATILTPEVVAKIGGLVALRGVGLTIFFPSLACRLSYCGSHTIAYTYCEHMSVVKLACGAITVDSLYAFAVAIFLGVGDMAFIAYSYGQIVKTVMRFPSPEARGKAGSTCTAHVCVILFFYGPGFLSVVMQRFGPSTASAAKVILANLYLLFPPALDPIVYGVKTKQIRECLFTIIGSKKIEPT
In short: as §1

[5] = target: T5, UniProt Q8VGX5
T5 sequence (whole entry): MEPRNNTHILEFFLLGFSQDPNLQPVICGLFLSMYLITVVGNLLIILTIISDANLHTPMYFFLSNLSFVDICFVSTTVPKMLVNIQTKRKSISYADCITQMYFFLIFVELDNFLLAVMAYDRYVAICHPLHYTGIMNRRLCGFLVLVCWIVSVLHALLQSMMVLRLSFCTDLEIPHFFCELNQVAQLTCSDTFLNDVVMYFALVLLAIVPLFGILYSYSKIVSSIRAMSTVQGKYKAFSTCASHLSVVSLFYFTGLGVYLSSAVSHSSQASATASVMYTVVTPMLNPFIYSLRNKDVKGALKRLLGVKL
In short: as §1

[6] = target: T6, UniProt Q8VGZ2
T6 sequence (whole entry): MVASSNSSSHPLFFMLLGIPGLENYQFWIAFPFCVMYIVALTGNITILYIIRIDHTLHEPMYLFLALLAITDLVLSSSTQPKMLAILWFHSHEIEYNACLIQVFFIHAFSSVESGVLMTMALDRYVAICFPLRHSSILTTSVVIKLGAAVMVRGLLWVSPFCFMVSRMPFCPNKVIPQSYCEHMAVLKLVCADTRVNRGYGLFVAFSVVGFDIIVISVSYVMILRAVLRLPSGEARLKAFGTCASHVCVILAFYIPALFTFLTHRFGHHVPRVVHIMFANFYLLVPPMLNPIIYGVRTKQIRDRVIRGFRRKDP
In short: as §1

[7] = target: T7, UniProt Q8VGZ7
T7 sequence (whole entry): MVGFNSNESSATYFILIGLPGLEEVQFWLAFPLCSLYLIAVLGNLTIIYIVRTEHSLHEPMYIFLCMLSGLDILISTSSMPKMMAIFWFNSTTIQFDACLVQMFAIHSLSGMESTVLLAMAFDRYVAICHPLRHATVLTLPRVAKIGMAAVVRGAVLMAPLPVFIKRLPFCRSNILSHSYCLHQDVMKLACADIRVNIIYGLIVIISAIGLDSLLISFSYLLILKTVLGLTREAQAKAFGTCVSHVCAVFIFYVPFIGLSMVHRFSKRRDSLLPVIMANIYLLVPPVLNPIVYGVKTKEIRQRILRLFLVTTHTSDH
In short: as §1

[8] = target: T8, UniProt Q8VH16
T8 sequence (whole entry): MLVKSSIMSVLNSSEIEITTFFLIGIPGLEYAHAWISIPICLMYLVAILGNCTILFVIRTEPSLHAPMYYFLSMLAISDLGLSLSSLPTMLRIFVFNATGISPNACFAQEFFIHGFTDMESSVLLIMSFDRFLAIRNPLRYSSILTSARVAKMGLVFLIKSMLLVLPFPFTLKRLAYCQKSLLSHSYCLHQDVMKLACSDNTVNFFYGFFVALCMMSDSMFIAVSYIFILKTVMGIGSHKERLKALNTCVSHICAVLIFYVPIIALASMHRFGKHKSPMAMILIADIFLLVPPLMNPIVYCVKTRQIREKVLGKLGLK
In short: as §1

[9] = target: T9, UniProt Q8VH20
T9 sequence (whole entry): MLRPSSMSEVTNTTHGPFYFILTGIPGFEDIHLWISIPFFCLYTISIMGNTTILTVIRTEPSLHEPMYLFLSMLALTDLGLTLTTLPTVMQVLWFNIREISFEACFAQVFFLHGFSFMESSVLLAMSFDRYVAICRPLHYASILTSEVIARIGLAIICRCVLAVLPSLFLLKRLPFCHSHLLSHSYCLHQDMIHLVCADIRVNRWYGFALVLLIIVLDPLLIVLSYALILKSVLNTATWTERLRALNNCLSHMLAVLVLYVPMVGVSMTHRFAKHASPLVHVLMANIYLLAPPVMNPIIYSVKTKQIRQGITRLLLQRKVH
In short: as §1

[10] = target: T10, UniProt Q8VGJ5
T10 sequence (whole entry): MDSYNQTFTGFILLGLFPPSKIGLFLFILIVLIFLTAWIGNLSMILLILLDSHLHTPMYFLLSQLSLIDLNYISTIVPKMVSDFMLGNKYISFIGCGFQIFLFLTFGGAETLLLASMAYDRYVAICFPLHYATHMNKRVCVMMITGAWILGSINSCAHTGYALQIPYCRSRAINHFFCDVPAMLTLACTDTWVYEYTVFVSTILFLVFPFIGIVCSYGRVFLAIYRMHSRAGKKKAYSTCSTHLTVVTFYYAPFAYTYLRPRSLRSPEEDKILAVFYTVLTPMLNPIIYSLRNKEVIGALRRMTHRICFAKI
In short: as §1

[11] = target: T11, UniProt Q8VGL7
T11 sequence (whole entry): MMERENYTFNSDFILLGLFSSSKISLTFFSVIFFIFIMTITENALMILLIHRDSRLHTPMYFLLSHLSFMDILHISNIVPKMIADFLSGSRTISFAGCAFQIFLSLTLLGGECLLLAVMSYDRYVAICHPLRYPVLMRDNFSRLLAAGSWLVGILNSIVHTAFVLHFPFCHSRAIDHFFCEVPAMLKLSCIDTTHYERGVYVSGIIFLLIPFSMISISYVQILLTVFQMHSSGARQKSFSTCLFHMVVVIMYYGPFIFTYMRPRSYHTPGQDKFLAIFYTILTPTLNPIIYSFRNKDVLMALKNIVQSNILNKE
In short: as §1

[12] = target: T12, UniProt Q8VGM2
T12 sequence (whole entry): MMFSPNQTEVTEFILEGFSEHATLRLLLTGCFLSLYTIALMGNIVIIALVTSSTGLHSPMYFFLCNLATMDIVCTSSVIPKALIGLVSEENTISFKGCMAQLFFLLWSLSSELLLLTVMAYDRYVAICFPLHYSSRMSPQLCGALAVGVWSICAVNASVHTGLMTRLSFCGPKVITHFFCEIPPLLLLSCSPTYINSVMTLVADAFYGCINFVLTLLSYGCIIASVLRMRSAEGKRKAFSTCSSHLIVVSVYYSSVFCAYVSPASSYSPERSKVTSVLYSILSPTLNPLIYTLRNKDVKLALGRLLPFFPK
In short: as §1

[13] = target: T13, UniProt Q8VGP6
T13 sequence (whole entry): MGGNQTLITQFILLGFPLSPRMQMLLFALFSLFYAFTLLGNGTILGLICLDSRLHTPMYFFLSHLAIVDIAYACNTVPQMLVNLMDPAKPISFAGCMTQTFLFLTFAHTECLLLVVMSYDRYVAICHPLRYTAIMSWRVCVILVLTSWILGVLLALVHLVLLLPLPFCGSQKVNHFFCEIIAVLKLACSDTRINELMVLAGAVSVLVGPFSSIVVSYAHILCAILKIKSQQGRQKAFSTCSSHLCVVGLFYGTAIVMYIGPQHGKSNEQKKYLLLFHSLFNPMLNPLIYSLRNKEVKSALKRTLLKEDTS
In short: as §1

[14] = target: T14, UniProt Q8VGQ3
T14 sequence (whole entry): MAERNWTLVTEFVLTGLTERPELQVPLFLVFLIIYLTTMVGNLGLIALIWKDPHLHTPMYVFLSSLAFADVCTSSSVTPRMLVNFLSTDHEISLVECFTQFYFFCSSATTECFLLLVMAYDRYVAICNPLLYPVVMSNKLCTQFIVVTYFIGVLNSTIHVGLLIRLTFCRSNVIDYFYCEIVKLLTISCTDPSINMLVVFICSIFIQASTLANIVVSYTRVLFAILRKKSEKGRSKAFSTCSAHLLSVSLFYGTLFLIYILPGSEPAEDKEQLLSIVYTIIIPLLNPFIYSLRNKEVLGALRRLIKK
In short: as §1

[15] = target: T15, UniProt Q8VGT4
T15 sequence (whole entry): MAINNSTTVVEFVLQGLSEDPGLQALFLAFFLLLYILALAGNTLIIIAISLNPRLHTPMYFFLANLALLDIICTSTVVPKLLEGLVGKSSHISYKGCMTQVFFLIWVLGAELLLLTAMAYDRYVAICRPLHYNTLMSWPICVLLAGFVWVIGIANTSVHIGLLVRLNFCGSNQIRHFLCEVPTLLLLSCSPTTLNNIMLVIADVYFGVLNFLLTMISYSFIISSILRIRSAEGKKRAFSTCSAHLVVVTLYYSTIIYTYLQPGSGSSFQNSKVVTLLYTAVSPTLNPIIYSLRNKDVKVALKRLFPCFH
In short: as §1

[16] = target: T16, UniProt Q8VGV1
T16 sequence (whole entry): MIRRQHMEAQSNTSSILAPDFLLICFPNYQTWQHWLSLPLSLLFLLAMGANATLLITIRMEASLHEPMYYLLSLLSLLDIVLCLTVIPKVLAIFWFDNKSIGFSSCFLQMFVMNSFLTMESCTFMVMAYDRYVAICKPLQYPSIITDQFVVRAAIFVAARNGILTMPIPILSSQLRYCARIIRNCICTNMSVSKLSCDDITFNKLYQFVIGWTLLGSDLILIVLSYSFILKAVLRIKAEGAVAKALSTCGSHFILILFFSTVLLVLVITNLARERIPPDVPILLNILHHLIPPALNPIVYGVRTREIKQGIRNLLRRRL
In short: as §1

[17] = target: T17, UniProt Q8VGX8
T17 sequence (whole entry): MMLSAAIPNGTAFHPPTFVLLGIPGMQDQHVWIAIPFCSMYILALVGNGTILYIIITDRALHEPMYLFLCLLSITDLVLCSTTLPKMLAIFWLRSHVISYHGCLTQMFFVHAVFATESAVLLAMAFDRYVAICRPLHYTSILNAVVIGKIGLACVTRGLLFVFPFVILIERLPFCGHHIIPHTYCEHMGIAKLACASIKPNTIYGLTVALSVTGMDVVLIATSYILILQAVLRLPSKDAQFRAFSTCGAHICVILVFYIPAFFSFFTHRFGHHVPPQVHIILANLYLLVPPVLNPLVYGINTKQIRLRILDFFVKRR
In short: as §1

[18] = target: T18, UniProt Q8VGY6
T18 sequence (whole entry): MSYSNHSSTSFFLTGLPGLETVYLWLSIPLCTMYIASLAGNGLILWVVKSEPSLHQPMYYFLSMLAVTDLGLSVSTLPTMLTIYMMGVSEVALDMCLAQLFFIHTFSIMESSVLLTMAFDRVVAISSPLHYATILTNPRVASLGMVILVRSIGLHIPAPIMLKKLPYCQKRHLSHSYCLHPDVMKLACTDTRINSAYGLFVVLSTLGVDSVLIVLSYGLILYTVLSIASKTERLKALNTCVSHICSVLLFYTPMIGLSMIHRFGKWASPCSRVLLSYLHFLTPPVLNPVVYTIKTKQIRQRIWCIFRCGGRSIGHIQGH
In short: as §1

[19] = target: T19, UniProt Q8VH10
T19 sequence (whole entry): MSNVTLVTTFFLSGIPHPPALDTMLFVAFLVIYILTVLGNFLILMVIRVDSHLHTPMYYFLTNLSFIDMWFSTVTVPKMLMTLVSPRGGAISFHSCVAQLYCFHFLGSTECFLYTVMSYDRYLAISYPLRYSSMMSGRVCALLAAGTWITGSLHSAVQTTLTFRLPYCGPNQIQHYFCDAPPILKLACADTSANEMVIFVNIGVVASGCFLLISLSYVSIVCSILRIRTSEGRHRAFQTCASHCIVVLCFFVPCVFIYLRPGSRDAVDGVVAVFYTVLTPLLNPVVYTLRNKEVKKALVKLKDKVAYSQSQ
In short: as §1

Measured: odorant receptor agonist call;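 further: active if original authors judged signal statistically different from baseline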

O=CC=Cc1ccccc1
inactive: [1] | [2] | [3] | [4] | [5] | [6] | [7] | [8] | [9]

O=c1cc(O)c2ccccc2o1
inactive: all assays above
